Results published in ChEMBL document CHEMBL3877264, “Quinolidene-rhodanine conjugates: Facile synthesis and biological evaluation” (Eur J Med Chem, 2017).
Values after ≈ are worked out from the molar mass of the structure shown.

Legend:
Type in all cases: functional
[1] = tested on: Staphylococcus aureus; assay: Antibacterial activity against of Staphylococcus aureus NCIM 2010 measured after 12 hrs; settings: NCIM 2010, 12 h
Summary of the method: (§1)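 Bacteria grown in LB at 37 °C and 180 rpm to OD 1. Compounds added to wells, then 0.1% inoculum of 1 OD culture (620 nm). Growth read as OD at 620 nm after 8 h for gram-negative and after 12 h for gram-positive strains.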

[2] = Antifungal activity against Cryptococcus neoformans NCIM 576 by standard agar method
Summary of the method: (§2)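 MICs determined by standard agar method; DMSO as solvent control.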

[3] = tested on: Pseudomonas fluorescens; assay: Antibacterial activity against Pseudomonas fluorescens NCIM 2036 measured after 8 hrs; settings: NCIM 2036, 8 h; summary of the method: as §1
[4] = tested on: Escherichia coli; assay: Growth inhibition of Escherichia coli NCIM 2688 at 10 ug/ml measured after 8 hrs relative to control; settings: NCIM 2688, 8 h, read-out: GI; summary of the method: as §1
[5] = tested on: Staphylococcus aureus; assay: Growth inhibition of Staphylococcus aureus NCIM 2010 at 10 ug/ml measured after 12 hrs relative to control; settings: NCIM 2010, 12 h, read-out: GI; summary of the method: as §1
[6] = tested on: Bacillus subtilis; assay: Antibacterial activity against Bacillus subtilis NCIM 2079 measured after 12 hrs; settings: NCIM 2079, 12 h; summary of the method: as §1
[7] = tested on: Escherichia coli; assay: Growth inhibition of Escherichia coli NCIM 2688 at 30 ug/ml measured after 8 hrs relative to control; settings: NCIM 2688, 8 h, read-out: GI; summary of the method: as §1
[8] = tested on: Aspergillus flavus; assay: Antifungal activity against Aspergillus flavus NCIM 539 by standard agar method; summary of the method: as §2
[9] = tested on: Mycobacterium tuberculosis; assay: Growth inhibition of Mycobacterium bovis BCG ATCC 35743 at dormant stage at 3 ug/ml measured after 12 days by nitrate reductase dye based two fold dilution method relative to control; settings: BCG str. ATCC 35743, 288 h, read-out: GI
Summary of the method: (§3)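 M. bovis BCG was grown in Dubos medium and assayed in Mycobacterium pheli minimal medium (pH 6.6), with compounds from DMSO stocks. Incubation lasted 8 days for active and 12 days for dormant cultures. Viability was read by nitrate reductase at 540 nm against cell-free blanks, with vehicle set as 100% growth. Primary screen was at 30, 10 and 3 µg/ml, in triplicate, mean ± SD. MIC was taken from dose-response curves.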

[10] = tested on: Mycobacterium tuberculosis; assay: Growth inhibition of Mycobacterium bovis BCG ATCC 35743 at dormant stage at 30 ug/ml measured after 12 days by nitrate reductase dye based two fold dilution method relative to control; settings: BCG str. ATCC 35743, 288 h, read-out: GI; summary of the method: as §3
[11] = tested on: Mycobacterium tuberculosis; assay: Growth inhibition of Mycobacterium tuberculosis H37Ra ATCC 25177 at dormant stage measured after 12 days by XTT dye based two fold dilution method; settings: H37Ra ATCC 25177, 288 h
Summary of the method: (§4)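 MTB H37Ra was grown in Dubos medium, then exposed in Mycobacterium pheli minimal medium (pH 6.6) to compounds dissolved in DMSO. The assay ended on day 8 (active) or day 12 (dormant). Viable cells were measured by XTT reduction menadione assay at 470 nm, blank-corrected, relative to vehicle control. Triplicates were expressed as mean ± SD. MIC came from dose-response curves.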

[12] = Antifungal activity against Fusarium oxysporum NCIM 1332 by standard agar method; summary of the method: as §2
[13] = tested on: Bacillus subtilis; assay: Growth inhibition of Bacillus subtilis NCIM 2079 at 10 ug/ml measured after 12 hrs relative to control; settings: NCIM 2079, 12 h, read-out: GI; summary of the method: as §1
[14] = tested on: Escherichia coli; assay: Growth inhibition of Escherichia coli NCIM 2688 at 3 ug/ml measured after 8 hrs relative to control; settings: NCIM 2688, 8 h, read-out: GI; summary of the method: as §1
[15] = tested on: Pseudomonas fluorescens; assay: Growth inhibition of Pseudomonas fluorescens NCIM 2036 at 10 ug/ml measured after 8 hrs relative to control; settings: NCIM 2036, 8 h, read-out: GI; summary of the method: as §1
[16] = tested on: Mycobacterium tuberculosis; assay: Growth inhibition of Mycobacterium bovis BCG ATCC 35743 at active stage measured after 8 days by nitrate reductase dye based two fold dilution method; settings: BCG str. ATCC 35743, 192 h; summary of the method: as §3
[17] = tested on: Mycobacterium tuberculosis; assay: Growth inhibition of Mycobacterium bovis BCG ATCC 35743 at dormant stage at 10 ug/ml measured after 12 days by nitrate reductase dye based two fold dilution method relative to control; settings: BCG str. ATCC 35743, 288 h, read-out: GI; summary of the method: as §3
[18] = tested on: Bacillus subtilis; assay: Growth inhibition of Bacillus subtilis NCIM 2079 at 3 ug/ml measured after 12 hrs relative to control; settings: NCIM 2079, 12 h, read-out: GI; summary of the method: as §1
[19] = tested on: Mycobacterium tuberculosis; assay: Growth inhibition of Mycobacterium bovis BCG ATCC 35743 at dormant stage measured after 12 days by nitrate reductase dye based two fold dilution method; settings: BCG str. ATCC 35743, 288 h; summary of the method: as §3
[20] = tested on: Candida albicans; assay: Antifungal activity against Candida albicans NCIM 3471 by standard agar method; summary of the method: as §2
[21] = tested on: Pseudomonas fluorescens; assay: Growth inhibition of Pseudomonas fluorescens NCIM 2036 at 3 ug/ml measured after 8 hrs relative to control; settings: NCIM 2036, 8 h, read-out: GI; summary of the method: as §1
[22] = tested on: Bacillus subtilis; assay: Growth inhibition of Bacillus subtilis NCIM 2079 at 30 ug/ml measured after 12 hrs relative to control; settings: NCIM 2079, 12 h, read-out: GI; summary of the method: as §1
[23] = tested on: Pseudomonas fluorescens; assay: Growth inhibition of Pseudomonas fluorescens NCIM 2036 at 30 ug/ml measured after 8 hrs relative to control; settings: NCIM 2036, 8 h, read-out: GI; summary of the method: as §1
[24] = tested on: Mycobacterium tuberculosis; assay: Growth inhibition of Mycobacterium tuberculosis H37Ra ATCC 25177 at active stage measured after 8 days by XTT dye based two fold dilution method; settings: H37Ra ATCC 25177, 192 h; summary of the method: as §4
[25] = tested on: Escherichia coli; assay: Antibacterial activity against Escherichia coli NCIM 2688 measured after 8 hrs; settings: NCIM 2688, 8 h; summary of the method: as §1
[26] = tested on: Staphylococcus aureus; assay: Growth inhibition of Staphylococcus aureus NCIM 2010 at 3 ug/ml measured after 12 hrs relative to control; settings: NCIM 2010, 12 h, read-out: GI; summary of the method: as §1
[27] = tested on: Aspergillus niger; assay: Antifungal activity against Aspergillus niger NCIM 1196 by standard agar method; summary of the method: as §2
[28] = tested on: Staphylococcus aureus; assay: Growth inhibition of Staphylococcus aureus NCIM 2010 at 30 ug/ml measured after 12 hrs relative to control; settings: NCIM 2010, 12 h, read-out: GI; summary of the method: as §1

| Structure (SMILES) | MIC [1] [µg/mL] | MIC [2] [µg/mL] | MIC [3] [µg/mL] | inhibition of growth at 10 µg/mL [4] [%] | inhibition of growth at 10 µg/mL [5] [%] | MIC [6] [µg/mL] | inhibition of growth at 30 µg/mL [7] [%] | MIC [8] [µg/mL] | inhibition of growth at 3 µg/mL [9] [%] | inhibition of growth at 30 µg/mL [10] [%] | IC50 [11] [µg/mL] | IC90 [11] [µg/mL] | MIC [12] [µg/mL] | inhibition of growth at 10 µg/mL [13] [%] | inhibition of growth at 3 µg/mL [14] [%] | inhibition of growth at 10 µg/mL [15] [%] | IC50 [16] [µg/mL] | IC90 [16] [µg/mL] | inhibition of growth at 10 µg/mL [17] [%] | inhibition of growth at 3 µg/mL [18] [%] | other results |
| --- | --- | --- | --- | --- | --- | --- | --- | --- | --- | --- | --- | --- | --- | --- | --- | --- | --- | --- | --- | --- | --- |
| Cc1ccc2nc(Cl)c(/C=C3\SC(=S)N(CCC(=O)O)C3=O)cc2c1 | > 30 | 175 (≈ 445 µM) | > 30 | -47.6 | -13.6 | > 30 | -49 | 150 (≈ 382 µM) | -7.58 | -14.8 | > 30 | > 30 | 100 (≈ 255 µM) | -25.6 | -37.5 | 1.64 | > 30 | > 30 | -7.25 | -20.6 | IC50 [19]: > 30 µg/mL; IC90 [19]: > 30 µg/mL; MIC [20]: 50 µg/mL (≈ 127 µM); inhibition of growth at 3 µg/mL [21]: 5.35%; inhibition of growth at 30 µg/mL [22]: -31.1%; inhibition of growth at 30 µg/mL [23]: -6.24%; IC50 [24]: > 30 µg/mL; IC90 [24]: > 30 µg/mL; MIC [25]: > 30 µg/mL; inhibition of growth at 3 µg/mL [26]: -9.82%; MIC [27]: 100 µg/mL (≈ 255 µM); inhibition of growth at 30 µg/mL [28]: -19.6% |
| CCOc1ccc2nc(Cl)c(/C=C3\SC(=S)N(CCC(=O)O)C3=O)cc2c1 | > 30 | 175 (≈ 414 µM) | > 30 | 7.42 | -39.4 | > 30 | 14.8 | 100 (≈ 236 µM) | 21.5 | 32.5 | > 30 | > 30 | 125 (≈ 296 µM) | -8.28 | 5.32 | -40.5 | > 30 | > 30 | 33 | -2.45 | IC50 [19]: > 30 µg/mL; IC90 [19]: > 30 µg/mL; MIC [20]: 200 µg/mL (≈ 473 µM); inhibition of growth at 3 µg/mL [21]: -85%; inhibition of growth at 30 µg/mL [22]: -4.16%; inhibition of growth at 30 µg/mL [23]: 7.19%; IC50 [24]: > 30 µg/mL; IC90 [24]: > 30 µg/mL; MIC [25]: > 30 µg/mL; inhibition of growth at 3 µg/mL [26]: -5.78%; MIC [27]: 175 µg/mL (≈ 414 µM); inhibition of growth at 30 µg/mL [28]: -27.7% |
| Cc1ccc2cc(/C=C3\SC(=S)N(CCC(=O)O)C3=O)c(Cl)nc2c1 | > 30 | 150 (≈ 382 µM) | > 30 | 28.8 | -17.8 | > 30 | 10.3 | 150 (≈ 382 µM) | 19.1 | -9.18 | > 30 | > 30 | 100 (≈ 255 µM) | -5.45 | 18.5 | 17.1 | > 30 | > 30 | 7.51 | -6.11 | IC50 [19]: > 30 µg/mL; IC90 [19]: > 30 µg/mL; MIC [20]: 25 µg/mL (≈ 63.6 µM); inhibition of growth at 3 µg/mL [21]: 5.88%; inhibition of growth at 30 µg/mL [22]: -7.94%; inhibition of growth at 30 µg/mL [23]: 6.75%; IC50 [24]: > 30 µg/mL; IC90 [24]: > 30 µg/mL; MIC [25]: > 30 µg/mL; inhibition of growth at 3 µg/mL [26]: -6.25%; MIC [27]: 150 µg/mL (≈ 382 µM); inhibition of growth at 30 µg/mL [28]: -15% |
